Measured values taken from ChEMBL document CHEMBL2311478, “Macrolactonolides: a novel class of anti-inflammatory compounds” (Bioorg Med Chem, 2013).
In brackets after ≈: the same amount, converted by molar mass. Activity calls are given as the source filed them. The rule behind the calls is not given here.

How the values were obtained:
PBMC [1] = test: Antiinflammatory activity in human PBMC assessed as inhibition of PHA-induced IP-10 production after 24 hrs; assay type: functional, cell-based
In short: (§1)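 Thawed cryopreserved human PBMCs were preincubated 1 h at 37 °C, 5% CO2, then exposed to test compound for 1 h before LPS, anti-CD3 or PHA stimulation. Supernatants were collected at 6, 24 or 48 h according to each cytokine's peak, and cytokines quantified by Luminex multiplex bead assay. 10-point titration starting at 20 µM, in duplicate, with constant DMSO. Parallel Alamar Blue cytotoxicity check under 48 h PHA.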

[2] = Cmax in Balb/c mouse plasma at 2 mg/kg, administered intranasally; assay type: ADME, organism-based; set-up: route nasal, dose 2 mg/kg; conditions: inhaled or intranasal
In short: (§2)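 Male Balb/c mice (21–25 g) dosed intranasally with freshly prepared formulation in 1% DMSO plus 0.125% CMC. Terminal bleeding and lung collection from 5 min to 72 h. K2EDTA blood taken as blood aliquots or spun for plasma. Lung homogenised 1:5 in water. Samples were protein-precipitated with acetonitrile/methanol (2:1) plus roxithromycin internal standard and quantified by LC–MS/MS. LLOQ 0.5 ng/mL (blood/plasma) and 2.5 ng/mL (lung).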

Streptococcus pneumoniae = test: Antibacterial activity against inducible-resistant to macrolide, licosamide and streptogramin Streptococcus pneumoniae 134 GR-M by broth microdilution method; assay type: functional
In short: (§3)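 MICs by CLSI broth microdilution with double dilutions, except that Streptococcus medium used 5% horse serum in place of lysed blood. Bacteria were pre-grown on Columbia agar with 5% sheep blood (streptococci) or Mueller–Hinton agar (staphylococci).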

[3] = Cmax in Balb/c mouse lung at 2 mg/kg, administered intranasally; assay type: ADME, organism-based; set-up: dose 2 mg/kg, route nasal; conditions: inhaled or intranasal; in short: as §2
Streptococcus pyogenes [4] = test: Antibacterial activity against inducible-resistant to macrolide, licosamide and streptogramin Streptococcus pyogenes Finland 11 by broth microdilution method; assay type: functional; in short: as §3
PBMC [5] = test: Antiinflammatory activity in human PBMC assessed as inhibition of anti-CD3-induced TNFalpha production after 48 hrs; assay type: functional, cell-based; in short: as §1
Streptococcus pyogenes [6] = test: Antibacterial activity against efflux mediated macrolide-resistant Streptococcus pyogenes Finland 2 by broth microdilution method; assay type: functional; in short: as §3
Streptococcus pyogenes [7] = test: Antibacterial activity against erythromycin susceptible Streptococcus pyogenes 3565 by broth microdilution method; assay type: functional
In short: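 CLSI broth microdilution with double dilutions in 96-well plates. For streptococci, 5% horse serum replaced lysed blood in the medium. Inocula were grown on Columbia agar with 5% sheep blood for streptococci, Mueller–Hinton chocolate agar for H. influenzae, and Mueller–Hinton agar for staphylococci. Read-out is MIC in mg/L.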

PBMC [8] = test: Antiinflammatory activity in human PBMC assessed as inhibition of PHA-induced IL-5 production after 48 hrs; assay type: functional, cell-based; in short: as §1
PBMC [9] = test: Antiinflammatory activity in human PBMC assessed as inhibition of PHA-induced TNFalpha production after 6 hrs; assay type: functional, cell-based; in short: as §1
Rattus norvegicus [10] = test: Antiinflammatory activity against ovalbumin-induced airway allergic Brown-Norway rat model assessed as decrease of eosinophil peroxidase activity in bronchoalveolar lavage fluid at 32 mg/kg administered intranasally as dry powder measured on day 29 after ovalbumin challenge; assay type: functional, Lung; set-up: scale not given: the % may be the effect or the level left
PBMC [11] = test: Antiinflammatory activity in human PBMC assessed as inhibition of PHA-induced IL-6 production after 6 hrs; assay type: functional, cell-based; in short: as §1
Rattus norvegicus [12] = test: Antiinflammatory activity against ovalbumin-induced airway allergic Brown-Norway rat model assessed as decrease of total cell in bronchoalveolar lavage fluid at 32 mg/kg administered intranasally as dry powder measured on day 29 after ovalbumin challenge (reference value: 53.1%); assay type: functional, Lung; set-up: scale not given: the % may be the effect or the level left
PBMC [13] = test: Antiinflammatory activity in human PBMC assessed as inhibition of PHA-induced IL-2 production after 48 hrs; assay type: functional, cell-based; in short: as §1
Streptococcus pyogenes [14] = test: Antibacterial activity against constitutive-resistant to macrolide, licosamide and streptogramin Streptococcus pyogenes 166 GR-Micro by broth microdilution method; assay type: functional; in short: as §3
Rattus norvegicus [15] = test: Antiinflammatory activity against ovalbumin-induced airway allergic Brown-Norway rat model assessed as decrease of eosinophils in bronchoalveolar lavage fluid at 32 mg/kg administered intranasally as dry powder measured on day 29 after ovalbumin challenge (reference value: 53.1%); assay type: functional, Lung; set-up: scale not given: the % may be the effect or the level left
PBMC [16] = test: Antiinflammatory activity in human PBMC assessed as inhibition of LPS-induced IL-1beta production after 6 hrs; assay type: functional, cell-based; in short: as §1
Rattus norvegicus [17] = test: Antiinflammatory activity against ovalbumin-induced airway allergic Brown-Norway rat model assessed as decrease of macrophages in bronchoalveolar lavage fluid at 32 mg/kg administered intranasally as dry powder measured on day 29 after ovalbumin challenge; assay type: functional, organism-based; set-up: dose 32 mg/kg; conditions: Lung
In short: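 Brown-Norway rats sensitised by OVA injection on day 1, boosted on days 14 and 20. Treatment with 32 mg/kg or air control on day 27, followed 1 h later by 60 min OVA inhalation challenge. BAL cells differentiated about 48 h post-challenge (day 29). Comparison was against a sensitised, challenged, untreated group. Mean + SD, n = 10, Dunnett test.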

PBMC [18] = test: Antiinflammatory activity in human PBMC assessed as inhibition of PHA-induced IL-3 production after 48 hrs; assay type: functional, cell-based; in short: as §1
PBMC [19] = test: Antiinflammatory activity in human PBMC assessed as inhibition of PHA-induced IL-10 production after 48 hrs; assay type: functional, cell-based; in short: as §1
[20] = Cmax in Balb/c mouse blood at 2 mg/kg, administered intranasally; assay type: ADME, organism-based; set-up: dose 2 mg/kg, route nasal; conditions: whole blood, inhaled or intranasal; in short: as §2
[21] = Drug uptake in mouse J774A1 cells assessed as compound retention at 10 uM after 3 hrs by LC-MS/MS method; assay type: ADME, cell-based; conditions: j774.a1, 3 h
In short: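 J774A.1 cells were loaded with 10 µM compound for 3 h in DMEM/25 mM Hepes, then incubated 3 h in fresh medium. Cells were washed, lysed in 0.5% Triton X-100 and analysed by LC–MS/MS. Retention is the percentage of the initially accumulated amount remaining. Triplicates, mean ± SD from one representative experiment.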

PBMC [22] = test: Antiinflammatory activity in human PBMC assessed as inhibition of PHA-induced MIP1alpha production after 6 hrs; assay type: functional, cell-based; in short: as §1

CC[C@H]1OC(=O)[C@H](C)[C@@H](O[C@H]2C[C@@](C)(OC)[C@@H](O)[C@H](C)O2)[C@H](C)[C@@H](O[C@@H]2O[C@H](C)C[C@H](N(C)C)[C@H]2O)[C@](C)(O)C[C@@H](C)CN(CCCNC(=O)[C@H]2[C@H](C)C[C@H]3[C@@H]4CCC5=CC(=O)C=C[C@]5(C)[C@@]4(F)[C@@H](O)C[C@@]32C)[C@H](C)[C@@H](O)[C@]1(C)O
EC50 (PBMC [1]): > 20000 nM
Cmax [2]: 223 ng/mL
MIC (Streptococcus pneumoniae): > 64 µg/mL
Cmax [3]: 2410 ng/mL
MIC (Streptococcus pyogenes [4]): 32 µg/mL (≈ 28.2 µM)
EC50 (PBMC [5]): 37 nM
MIC (Streptococcus pyogenes [6]): 32 µg/mL (≈ 28.2 µM)
MIC (Streptococcus pyogenes [7]): 0.25 µg/mL (≈ 0.22 µM)
EC50 (PBMC [8]): 606 nM
EC50 (PBMC [9]): 1330 nM
Activity (Rattus norvegicus [10]): 50%
EC50 (PBMC [11]): 4030 nM
Activity (Rattus norvegicus [12]): 43.6%
EC50 (PBMC [13]): > 20000 nM
MIC (Streptococcus pyogenes [14]): > 64 µg/mL
Activity (Rattus norvegicus [15]): 43.6%
EC50 (PBMC [16]): > 20000 nM
Activity (Rattus norvegicus [17]): Active
EC50 (PBMC [18]): 1270 nM
EC50 (PBMC [19]): 5120 nM
Cmax [20]: 169 ng/mL
Drug uptake [21]: Active
EC50 (PBMC [22]): 2630 nM
